A short description of data set [1]: Cytotoxicity against human HepG2 cells assessed as cell viability at 7.5 uM incubated for 2 hrs by MTT assay relative to control. The settings on record: read-out: Activity. The class given is cell-based. An outline of the steps:
(§1)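 HepG2 human hepatoma cells; viability read by MTT assay, with 0.1% DMSO as vehicle control. Viability given as % of control, mean ± SEM (n = 3); p < 0.05 taken as significant.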
On the technique in general: Tetrazolium dyes change colour on reduction, which living cells bring about.

Data set [2] concerns the target T1, Amine oxidase [flavin-containing] A (Homo sapiens, UniProt P21397).
T1 sequence (P21397 whole entry): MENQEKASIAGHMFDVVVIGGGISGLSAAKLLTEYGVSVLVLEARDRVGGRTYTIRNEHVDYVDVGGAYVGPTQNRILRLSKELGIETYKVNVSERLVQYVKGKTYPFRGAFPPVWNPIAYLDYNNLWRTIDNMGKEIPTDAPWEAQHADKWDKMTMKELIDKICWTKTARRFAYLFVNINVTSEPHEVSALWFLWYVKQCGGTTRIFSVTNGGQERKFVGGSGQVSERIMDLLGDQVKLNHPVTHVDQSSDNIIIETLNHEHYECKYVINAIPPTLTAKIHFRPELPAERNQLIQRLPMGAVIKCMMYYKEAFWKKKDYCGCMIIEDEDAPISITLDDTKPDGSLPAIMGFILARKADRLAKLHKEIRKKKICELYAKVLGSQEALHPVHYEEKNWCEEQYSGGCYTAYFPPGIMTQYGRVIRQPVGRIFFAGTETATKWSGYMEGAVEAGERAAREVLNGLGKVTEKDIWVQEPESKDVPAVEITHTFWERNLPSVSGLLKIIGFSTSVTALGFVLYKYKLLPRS
The data set can be described thus: Irreversible inhibition of human MAO-A assessed as residual enzyme activity at 4 fold IC50 incubated for 15 mins and measured before dialysis relative to control. The essentials: (§2)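 Recombinant hMAO-A (1 U/mL) was preincubated with inhibitor for 15 min at 37 °C in 0.05 M potassium phosphate, pH 7.4, with 5% sucrose and 1% DMSO. It was then dialyzed at 4 °C against 100 mM potassium phosphate, pH 7.4, 5% sucrose (12 000 MWCO), with buffer replaced twice over 24 h. Dialyzed and undialyzed mixtures were assayed together for MAO-A activity, in triplicate; residual activity is given as mean ± SEM.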

The target in data set [3] is T1, Amine oxidase [flavin-containing] A. The data set can be described thus: Irreversible inhibition of human MAO-A assessed as residual enzyme activity at 4 fold IC50 incubated for 15 mins and measured 24 hrs post dialysis relative to control. The settings on record: 24.25 h, time 1455 min. The essentials: as §2
Data set [4] in a line: Cytotoxicity against human HepG2 cells assessed as cell viability at 30 uM incubated for 2 hrs by MTT assay relative to control. Type of data set: cell-based. The following applies: read-out: Activity. An outline of the steps:
as §1

Data set [5] is described as follows: Cytotoxicity against human HepG2 cells assessed as cell viability at 15 uM incubated for 2 hrs by MTT assay relative to control. The class given is cell-based. The settings on record: read-out: Activity. An outline of the steps:
as §1

In the case of `C#CCN(C)[C@H](C)Cc1ccccc1` [SELEGILINE], the viability at 2 h, 7.5 µM in data set [1] is 90%. Further, the Activity came to 89.96% in data set [2] and 90.01% in data set [3]. The viability at 2 h, 30 µM in data set [4] came to 84%. Besides, the viability at 2 h, 15 µM in data set [5] worked out at 87.2%.

The values above are taken from ChEMBL document CHEMBL4706681, “New 2-Pyrazoline and Hydrazone Derivatives as Potent and Selective Monoamine Oxidase A Inhibitors” (J Med Chem, 2021).
